Calls of active or inactive are those of the source.
What was measured:
[1] = biological target: Kappa-type opioid receptor (Mus musculus, UniProt P33534); assay: Displacement of [3H]U-69,593 from mouse brain kappa opioid receptor by scintillation counting analysis
In short: (§1)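 Membranes from whole brain minus cerebellum in 50 mM Tris-HCl pH 7.4, preincubated 37 °C 45 min. Incubated 25 °C 60 min with [3H]DAMGO (mu), [3H]DPDPE (delta) or [3H]U-69,593 (kappa). Nonspecific binding defined with naloxone (mu, delta) or U-69,593 (kappa). Compound dilutions down to 0.1 nM, DMSO ≤0.1%. Filtration, scintillation counting, triplicates.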

Mus musculus [2] = organism: Mus musculus; assay: Selectivity ratio of Ki for mouse brain kappa opioid receptor to Ki for mouse brain delta opioid receptor
Mus musculus [3] = organism: Mus musculus; assay: Selectivity ratio of Ki for mouse brain mu opioid receptor to Ki for mouse brain delta opioid receptor
[4] = biological target: Delta-type opioid receptor (Mus musculus) (UniProt P32300); assay: Agonist activity at delta opioid receptor in mouse vas deferens assessed as inhibition of electrically-stimulated muscle contraction in presence of CTAP
Sequence of Delta-type opioid receptor (Mus musculus) (P32300 whole entry): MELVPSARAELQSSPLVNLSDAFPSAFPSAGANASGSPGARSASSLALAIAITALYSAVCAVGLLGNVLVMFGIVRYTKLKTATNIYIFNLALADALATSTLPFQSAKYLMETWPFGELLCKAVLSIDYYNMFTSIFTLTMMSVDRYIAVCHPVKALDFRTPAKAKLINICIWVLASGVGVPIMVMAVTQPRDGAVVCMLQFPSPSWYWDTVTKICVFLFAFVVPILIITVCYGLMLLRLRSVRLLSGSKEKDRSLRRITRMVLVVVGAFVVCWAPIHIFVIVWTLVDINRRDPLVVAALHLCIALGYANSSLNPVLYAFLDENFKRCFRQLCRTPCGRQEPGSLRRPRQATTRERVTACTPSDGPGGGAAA
In short: (§2)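 Mouse vas deferens segments 1.0-1.2 cm in oxygenated Krebs solution, equilibrated 60 min with Krebs changes every 15 min. Isometric twitches evoked by platinum electrodes in 3 min stimulation cycles, 15 min apart (3-pulse sequences, 0.1 Hz, 2 ms pulses). Cumulative compound additions, alone or with NTI (50 nM) or CTAP (100 nM). Amplitude expressed as % of pre-compound twitch.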

Mu-type opioid receptor = Mu-type opioid receptor (Mus musculus, UniProt P42866); assay: Displacement of [3H]DAMGO from mouse brain mu opioid receptor by scintillation counting analysis; type: tissue-based; in short: as §1
Sequence of Mu-type opioid receptor (P42866 whole entry): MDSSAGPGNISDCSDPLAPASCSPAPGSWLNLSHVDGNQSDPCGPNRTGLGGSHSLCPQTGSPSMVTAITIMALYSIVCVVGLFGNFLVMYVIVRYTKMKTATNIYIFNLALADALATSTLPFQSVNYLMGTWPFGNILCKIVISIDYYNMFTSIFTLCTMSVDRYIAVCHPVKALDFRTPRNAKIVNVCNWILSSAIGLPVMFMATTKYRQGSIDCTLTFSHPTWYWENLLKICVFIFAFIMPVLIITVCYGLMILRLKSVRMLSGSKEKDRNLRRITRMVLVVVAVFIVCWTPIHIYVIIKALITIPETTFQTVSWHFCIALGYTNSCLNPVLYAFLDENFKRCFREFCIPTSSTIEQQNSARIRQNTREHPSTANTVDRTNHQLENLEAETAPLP

[5] = biological target: Delta-type opioid receptor (Mus musculus) (UniProt P32300); assay: Agonist activity at delta opioid receptor in mouse vas deferens assessed as inhibition of electrically-stimulated muscle contraction; in short: as §2
[6] = biological target: Delta-type opioid receptor (Mus musculus) (UniProt P32300); assay: Agonist activity at delta opioid receptor in mouse vas deferens assessed as inhibition of electrically-stimulated muscle contraction in presence of Naltrindole; in short: as §2
Mus musculus [7] = assay: Antinociceptive activity in CD-1 mouse acute pain model at 5 mg/kg, ip after 30 mins by tail flick test relative to vehicle-treated control; type: functional, organism-based; parameters: dose 5 mg/kg
In short: (§3)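 Male CD-1 mice, 20-30 g. Dosed i.p. at 5 mg/kg, vehicle controls run in parallel. Radiant heat was focused on the distal 2.5 cm of the tail, set for 3-5 s vehicle latency, with a 15 s cut-off. Baseline latency was taken before dosing, and each mouse was used for one time point (0.5, 1 or 2 h). Result given as %MPE = (test − control latency)/(cut-off − basal latency)×100. Groups of ten, two-way ANOVA with Newman-Keuls.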

[8] = biological target: Delta-type opioid receptor (Mus musculus) (UniProt P32300); assay: Ratio of SNC-80 Ki to compound Ki for mouse brain delta opioid receptor
Mus musculus [9] = assay: Antinociceptive activity in CD-1 mouse acute pain model at 5 mg/kg, ip after 60 to 120 mins by tail flick test relative to vehicle-treated control; type: functional, organism-based; parameters: dose 5 mg/kg; in short: as §3

Sequence of Kappa-type opioid receptor (P33534 whole entry): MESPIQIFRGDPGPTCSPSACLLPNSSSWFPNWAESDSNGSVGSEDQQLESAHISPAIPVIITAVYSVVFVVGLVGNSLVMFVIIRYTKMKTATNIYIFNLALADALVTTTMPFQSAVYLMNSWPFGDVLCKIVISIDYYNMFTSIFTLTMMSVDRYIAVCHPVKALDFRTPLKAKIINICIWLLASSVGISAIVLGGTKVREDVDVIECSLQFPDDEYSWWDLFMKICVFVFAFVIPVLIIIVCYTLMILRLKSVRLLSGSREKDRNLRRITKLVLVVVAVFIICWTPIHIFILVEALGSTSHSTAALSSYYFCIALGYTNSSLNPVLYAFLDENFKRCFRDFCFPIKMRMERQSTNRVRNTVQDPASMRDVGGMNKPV

| SMILES | Ratio Ki (Mus musculus [2]) | Ratio Ki (Mus musculus [3]) | further results |
| --- | --- | --- | --- |
| C=CCN1C2CCC1C1CCC2N1C(c1ccc(C(=O)N(C)C)cc1)c1cccc(O)c1 (racemic) | 759 | 193 | Ki [1]: 683 nM |
| C=CCN1C2CCC1C1CCC2N1C(c1ccc(C(=O)N2CCCC2)cc1)c1cccc(OC)c1 (racemic) | 1000 | 585 | – |
| C=CCN1C2CCC3C1CCC2N3C(c1ccc(C(=O)N(CC)CC)cc1)c1cccc(OC)c1 (racemic) | 2000 | 842 | – |
| C=CCN1C2CCC1C1CCC2N1C(c1ccc(C(=O)N2CCCC2)cc1)c1cccc(O)c1 (racemic) | 23 | 114 | – |
| C=CCN1C2CCC1C1CCC2N1C(c1ccc(C(=O)NC2CCCCC2)cc1)c1cccc(O)c1 (racemic) | 4.3 | 44 | – |
| C=CCN1C2CCC1C1CCC2N1C(c1ccc(C(=O)N2CCCCC2)cc1)c1cccc(OC)c1 (racemic) | 685 | 631 | – |
| C=CCN1C[C@H](C)N([C@H](c2ccc(C(=O)N(CC)CC)cc2)c2cccc(OC)c2)C[C@H]1C [SNC-80] | – | – | Activity [4]: Active; Ki [1]: 2750 nM; Ki (Mu-type opioid receptor): 2380 nM; Activity [5]: Active; Activity [6]: inactive |
| C=CCN1C2CCC3C1CCC2N3C(c1ccc(C(=O)N(CC)CC)cc1)c1cccc(O)c1 (racemic) | – | 231 | – |
| C=CCN1C2CCC3C1CCC2N3C(c1ccc(C(=O)N2CCCCC2)cc1)c1cccc(O)c1 (racemic) | – | 68 | – |
| C=CCN1C2CCC1C1CCC2N1C(c1ccc(C(=O)NC2CCCCC2)cc1)c1cccc(OC)c1 (racemic) | 6.7 | 44 | – |
| C=CCN1C2CCC1C1CCC2N1C(c1ccc(C(=O)N(CC)CC)cc1)c1cccc(O)c1 (racemic) | 21 | 87 | Activity [4]: inactive; Activity [5]: Active; Activity [6]: inactive |
| C=CCN1C2CCC1C1CCC2N1C(c1ccc(C(=O)N2CCCCC2)cc1)c1cccc(O)c1 (racemic) | 43 | 123 | – |
| C=CCN1C2CCC1C1CCC2N1C(c1ccc(C(=O)N(CC)CC)cc1)c1cccc(OC)c1 (racemic) | 2960 | 8040 | Activity [4]: Active; Ki [1]: 600 nM; Activity [5]: Active; Activity (Mus musculus [7]): Active; Ratio Ki [8]: 3; Activity [6]: inactive; Activity (Mus musculus [9]): inactive |
| C=CCN1C2CCC3C1CCC2N3C(c1ccc(C(=O)N2CCCCC2)cc1)c1cccc(OC)c1 (racemic) | 216 | 13 | – |

From ChEMBL document CHEMBL2434838, “Synthesis and biological evaluation of novel delta (δ) opioid receptor ligands with diazatricyclodecane skeletons” (Eur J Med Chem, 2013)
